Results: ChEMBL document CHEMBL3232716, “Tailoring cytotoxicity of antimicrobial peptidomimetics with high activity against multidrug-resistant Escherichia coli” (J Med Chem, 2014)
pIC50: −log10 of the molar value. Values after ≈ are worked out from the molar mass of the structure shown.

What was measured:
[1] = Cytotoxicity against mouse NIH/3T3 cells after 1 hr by MTS/PMS assay; type: cell-based; conditions: NIH3T3, 1 h
How it was run: (§1)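 Monolayers (passage 4–10) grown ~21–25 h to ~90% confluence. Seeding per well: HeLa 8000, HepG2 23 000, NIH 3T3 22 000, IEC-6 16 000, Caco-2 25 000. Cells washed with HBSS/10 mM Hepes pH 7.4 and exposed 1 h at 37 °C, 50 rpm, to compound 0–2000 μM in culture medium. MTS 240 μg/mL/PMS 2.4 μg/mL for 1.5–4 h, A492. Viability referenced to SDS and untreated controls; IC50 from one biological replicate in triplicate.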

Caco-2 = assay: Cytotoxicity against human Caco2 cells after 1 hr by MTS/PMS assay; type: cell-based; conditions: Caco-2, 1 h; how it was run: as §1
HepG2 = assay: Cytotoxicity against human HepG2 cells after 1 hr by MTS/PMS assay; type: cell-based; conditions: HepG2, 1 h; how it was run: as §1
Enterococcus faecium = assay: Antibacterial activity against vancomycin-resistant Enterococcus faecium ATCC 700221 after 18 hrs by microdilution broth method; conditions: ATCC 700221, 18 h
Escherichia coli [2] = assay: Antibacterial activity against NDM-1 producing Escherichia coli clinical isolate 74859898 after 18 hrs by microdilution broth method; type: functional; conditions: clinical isolate 74859898, 18 h
Acinetobacter baumannii = assay: Antibacterial activity against multidrug-resistant Acinetobacter baumannii clinical isolate E2-1228625 after 18 hrs by microdilution broth method; type: functional; conditions: clinical isolate E2-1228625, 18 h
Escherichia coli [3] = assay: Antibacterial activity against Escherichia coli ATCC 25922 after 18 hrs by microdilution broth method; type: functional; conditions: ATCC 25922, 18 h
How it was run: (§2)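 CLSI broth microdilution. […] Incubated 35 °C in ambient air for 18 h. MIC taken as the lowest concentration with no visible growth versus the compound-free control. Reported as median and range of three independent biological replicates run on separate days.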

[4] = Binding affinity to cholesterol containing synthetic POPC/POPG liposomal membrane at 20 uM by circular dichroism analysis; type: physicochemical; conditions: artificial membrane
How it was run: (§3)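 CD spectra recorded with 20 μM test compound and 2 mM liposomes in 10 mM Tris buffer, pH 7.5. Liposomes were roughly 100 nm: POPC/POPG 7:3 (bacterial model) or POPC/POPG/cholesterol 5:3:2 (mammalian model). Lipid concentration was standardized by enzymatic phospholipid colorimetric assay.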

Escherichia coli [5] = assay: Antibacterial activity against extended-spectrum beta-lactamase producing multidrug-resistant and colistin-susceptible Escherichia coli CTX-M-15 clinical isolate Aar 11 after 18 hrs by microdilution broth method; type: functional; conditions: CTX-M-15, 18 h
Staphylococcus aureus = assay: Antibacterial activity against methicillin-resistant Staphylococcus aureus ATCC 33591 after 18 hrs by microdilution broth method; type: functional; conditions: ATCC 33591, 18 h; how it was run: as §2
[6] = Cytotoxicity against rat IEC-6 cells after 1 hr by MTS/PMS assay; type: cell-based; conditions: IEC-6, 1 h; how it was run: as §1
[7] = Binding affinity to synthetic POPC/POPG liposomal membrane at 20 uM by circular dichroism analysis; type: physicochemical; conditions: artificial membrane; how it was run: as §3
HeLa = assay: Cytotoxicity against human HeLa cells after 1 hr by MTS/PMS assay; type: cell-based; how it was run: as §1
HUVEC = assay: Cytotoxicity against HUVEC after 1 hr by MTS/PMS assay; type: cell-based; conditions: Homo sapiens
How it was run: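 HUVEC seeded at 15 000 cells/well on collagen-coated wells (0.6 μg/cm2), passage 4–10, grown to ~90% confluence over 21–25 h. Cells exposed to compound (0–2000 μM) in F-12K medium for 1 h at 37 °C. MTS 240 μg/mL with PMS 9.6 μg/mL in HBSS for 1.5–4 h, then A492. Viability referenced to 0.2% SDS and untreated cells; IC50 reported.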

| SMILES | pIC50 [1] | pIC50 (Caco-2) | pIC50 (HepG2) | MIC (Enterococcus faecium) | MIC (Escherichia coli [2]) | MIC (Acinetobacter baumannii) | MIC (Escherichia coli [3]) | Activity [4] | MIC (Escherichia coli [5]) | MIC (Staphylococcus aureus) | pIC50 [6] | Activity [7] | pIC50 (HeLa) | pIC50 (HUVEC) |
| --- | --- | --- | --- | --- | --- | --- | --- | --- | --- | --- | --- | --- | --- | --- |
| CC(=O)N[C@@H](CCCCNC(=N)N)C(=O)N(CCC(=O)N[C@@H](CCCCN)C(=O)N(CCC(=O)N[C@@H](CCCCNC(=N)N)C(=O)N(CCC(=O)N[C@@H](CCCCN)C(=O)N(CCC(=O)N[C@@H](CCCCNC(=N)N)C(=O)N(CCC(N)=O)Cc1ccccc1)Cc1ccccc1)Cc1ccccc1)Cc1ccccc1)Cc1ccccc1 | 3.13 | < 3.00 | 3.03 | 128 µM (≈ 209 µg/mL) | 8 µM (≈ 13.1 µg/mL) | 128 µM (≈ 209 µg/mL) | 8 µM (≈ 13.1 µg/mL) | Not Active | 16 µM (≈ 26.1 µg/mL) | 64 µM (≈ 104 µg/mL) | < 3.00 | Not Active | 3.29 | < 3.00 |
| CC(=O)N[C@@H](CCCCN)C(=O)N(CCC(=O)N[C@@H](CCCCNC(=N)N)C(=O)N(CCC(=O)N[C@@H](CCCCN)C(=O)N(CCC(=O)N[C@@H](CCCCNC(=N)N)C(=O)N(CCC(=O)N[C@@H](CCCCN)C(=O)N(CCC(=O)N[C@@H](CCCCNC(=N)N)C(=O)N(CCC(N)=O)Cc1ccccc1)Cc1ccccc1)Cc1ccccc1)Cc1ccccc1)Cc1ccccc1)Cc1ccccc1 | 3.44 | < 3.00 | 3.49 | 32 µM (≈ 61.5 µg/mL) | 1 µM (≈ 1.92 µg/mL) | 16 µM (≈ 30.7 µg/mL) | 1 µM (≈ 1.92 µg/mL) | Not Active | 1 µM (≈ 1.92 µg/mL) | 32 µM (≈ 61.5 µg/mL) | 3.34 | Not Active | 3.64 | < 3.00 |
| CC(=O)N[C@@H](CCCCNC(=N)N)C(=O)N(CCC(=O)N[C@@H](CCCCN)C(=O)N(CCC(=O)N[C@@H](CCCCNC(=N)N)C(=O)N(CCC(=O)N[C@@H](CCCCN)C(=O)N(CCC(=O)N[C@@H](CCCCNC(=N)N)C(=O)N(CCC(N)=O)[C@@H](C)c1ccccc1)[C@@H](C)c1ccccc1)[C@@H](C)c1ccccc1)[C@@H](C)c1ccccc1)[C@@H](C)c1ccccc1 | 3.63 | < 3.00 | 3.73 | 64 µM (≈ 109 µg/mL) | 8 µM (≈ 13.6 µg/mL) | 64 µM (≈ 109 µg/mL) | 8 µM (≈ 13.6 µg/mL) | Not Active | 8 µM (≈ 13.6 µg/mL) | 16 µM (≈ 27.2 µg/mL) | 3.73 | Not Active | 3.87 |  |
| CC(=O)N[C@@H](CCCCN)C(=O)N(CCC(=O)N[C@@H](CCCCNC(=N)N)C(=O)N(CCC(=O)N[C@@H](CCCCN)C(=O)N(CCC(=O)N[C@@H](CCCCNC(=N)N)C(=O)N(CCC(=O)N[C@@H](CCCCN)C(=O)N(CCC(=O)N[C@@H](CCCCNC(=N)N)C(=O)N(CCC(N)=O)[C@@H](C)c1ccccc1)[C@@H](C)c1ccccc1)[C@@H](C)c1ccccc1)[C@@H](C)c1ccccc1)[C@@H](C)c1ccccc1)[C@@H](C)c1ccccc1 | 3.87 | 3.48 | 4.00 | 16 µM (≈ 32.1 µg/mL) | 2 µM (≈ 4.01 µg/mL) | 8 µM (≈ 16 µg/mL) | 2 µM (≈ 4.01 µg/mL) | Not Active | 4 µM (≈ 8.02 µg/mL) | 16 µM (≈ 32.1 µg/mL) | 3.83 | Not Active | 4.41 | 3.30 |
| CC(=O)N[C@@H](CCCCN)C(=O)N(CCC(=O)N[C@@H](CCCCNC(=N)N)C(=O)N(CCC(=O)N[C@@H](CCCCN)C(=O)N(CCC(=O)N[C@@H](CCCCNC(=N)N)C(=O)N(CCC(=O)N[C@@H](CCCCN)C(=O)N(CCC(=O)N[C@@H](CCCCNC(=N)N)C(=O)N(CCC(=O)N[C@@H](CCCCN)C(=O)N(CCC(N)=O)[C@@H](C)c1ccccc1)[C@@H](C)c1ccccc1)[C@@H](C)c1ccccc1)[C@@H](C)c1ccccc1)[C@@H](C)c1ccccc1)[C@@H](C)c1ccccc1)[C@@H](C)c1ccccc1 | 4.05 | 3.71 | 4.32 | 4 µM (≈ 9.24 µg/mL) | 2 µM (≈ 4.62 µg/mL) | 2 µM (≈ 4.62 µg/mL) | 2 µM (≈ 4.62 µg/mL) | Not Active | 2 µM (≈ 4.62 µg/mL) | 8 µM (≈ 18.5 µg/mL) | 4.10 | Not Active | 4.59 | 3.63 |
